Data reported in ChEMBL document CHEMBL3044971, “Dialkoxybenzene and dialkoxyallylbenzene feeding and oviposition deterrents against the cabbage looper, Trichoplusia ni: potential insect behavior control agents” (J Agric Food Chem, 2010).

What was measured:
[1] = test system: Trichoplusia ni; details: in vivo, 24 h
[2] = test system: Trichoplusia ni; experiment: Feeding deterrent activity against freshly molted third-instar larval stage of Trichoplusia ni (cabbage looper) in compound pretreated cabbage leaves at 50 ug/cm2 after 3 to 5 hr by leaf disk choice bioassay; type: functional
How it was run: (§1)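 Leaf-disk choice test on greenhouse cabbage (Stonehead) leaves from 5-6-week plants. Freshly molted third-instar T. ni from a diet-reared colony (>50 generations) were starved 4-5 h. One disk had 10 μL test solution painted on each side, the other carrier solvent only. There were 25 larvae per treatment. Run ended at ~50% control disk eaten (3-5 h). Deterrence = (C−T)/(C+T)×100 from consumed areas.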

[3] = test system: Trichoplusia ni; experiment: Oviposition deterrent activity against adult female Trichoplusia ni (cabbage looper) moths introduced along with male moths into oviposition cage containing compound pretreated cabbage leaves assessed as eggs laying on the leaf disks at 0.25% after 48 hr; type: functional
How it was run: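 Choice test: one male and one female moth were caged with a control and a treated cabbage leaf (~100-110 cm²). Each side was sprayed with 0.5 mL MeOH or methanolic test solution at 0.25%. Values are mean ± SE, N = 35-40.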

[4] = test system: Trichoplusia ni; experiment: Feeding deterrent activity against freshly molted third-instar larval stage of Trichoplusia ni (cabbage looper) in compound pretreated cabbage leaves after 3 to 5 hr by leaf disk choice bioassay; type: functional, organism-based
How it was run: as §1

Structure (SMILES) | mortality [1] | Activity [2] | Activity [3] | DC50 [4]
C=CCOc1c(CC=C)cccc1OCCC(C)C | 7% | 22% |  | 
C=CCOc1c(CC=C)cccc1OCCC | 7% | 22% |  | 
C=CCOc1c(CC=C)cccc1OC | 7% | 22% |  | 
C=CCOc1c(CC=C)cccc1OCC | 7% | 22% |  | 
C=CCc1cccc(OCCCC)c1OCCC(C)C | 7% | 22% |  | 
C=CCc1cccc(OCCC)c1OCCC(C)C | 7% | 22% |  | 
C=CCc1cccc(OC)c1OCCC(C)C | 7% | 22% |  | 
C=CCc1cccc(OCC)c1OCCC(C)C | 7% | 22% |  | 
C=CCc1cccc(OCCCC)c1OCCCC | 1% | 6% |  | 
C=CCc1cccc(OCCC(C)C)c1OCCCC | 1% | 6% |  | 
C=CCc1cccc(OCCC)c1OCCCC | 1% | 6% |  | 
C=CCc1cccc(OC)c1OCCCC | 1% | 6% |  | 
C=CCc1cccc(OCC)c1OCCCC | 1% | 6% |  | 
C=CCc1cccc(OCCCC)c1OCCC | 47% | 31% |  | 
C=CCc1cccc(OCCC(C)C)c1OCCC | 47% | 31% |  | 
C=CCc1cccc(OCCC)c1OCCC | 47% | 31% |  | 
C=CCc1cccc(OC)c1OCCC | 47% | 31% |  | 
C=CCc1cccc(OCC)c1OCCC | 47% | 31% |  | 
C=CCc1cccc(OCCCC)c1OCC | 27% | 100% | 31% | 20 microg/cm2

Structure (SMILES) | mortality [1] | Activity [2] | Activity [3] | DC50 [4]
C=CCc1cccc(OCCC(C)C)c1OCC | 27% | 100% | 31% | 20 microg/cm2
C=CCc1cccc(OCCC)c1OCC | 27% | 100% | 31% | 20 microg/cm2
C=CCc1cccc(OC)c1OCC | 27% | 100% | 31% | 20 microg/cm2
C=CCc1cccc(OCC)c1OCC | 27% | 100% | 31% | 20 microg/cm2
C=CCc1cccc(OCCCC)c1O | 17% | 100% | 7% | 20.6 microg/cm2
C=CCc1cccc(OCCC(C)C)c1O | 17% | 100% | 7% | 20.6 microg/cm2
C=CCc1cccc(OCC)c1O | 17% | 100% | 7% | 20.6 microg/cm2
C=CCc1cccc(OCCC)c1O | 17% | 100% | 7% | 20.6 microg/cm2
C=CCc1cccc(OC)c1O | 17% | 100% | 7% | 20.6 microg/cm2
C=CCOc1cccc(OCCC(C)C)c1 |  |  | 10% | 
C=CCOc1cccc(OC)c1 | 33% | 66% | 9% | 34 microg/cm2
C=CCOc1cccc(OCC=C)c1 | 13% | 97% | 26% | 20 microg/cm2
C=CCOc1ccccc1OCCC(C)C |  |  | 26% | 
C=CCOc1ccc(OCC)cc1 [1-allyloxy-4-ethoxybenzene] |  | 73% | 17% | 30 microg/cm2
C=CCOc1ccc(OCCC(C)C)cc1 [1-allyloxy-4-isopentoxybenzene] |  |  | -25% | 
C=CCOc1ccc(OCCC)cc1 [1-allyloxy-4-propoxybenzene] |  | 100% | 21% | 0.5 microg/cm2
C=CCOc1cccc(O)c1 [3-(ALLYLOXY)PHENOL] |  | 36% | 5% | 
C=CCc1ccc(O)c(OC)c1 [EUGENOL] | 30% | 44% |  | 56 microg/cm2
C=CCc1ccc(OC)c(OC)c1 [METHYLEUGENOL] |  | 64% | -22% | 26 microg/cm2
